Assay type in all cases: functional
Test [1] deals with Mus musculus. Kind of test: Percent increase in life span of drug-treated mice relative to tumored, vehicle treated controls at a dose of 3.75 mg/kg ip. In outline:
(§1)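 Tumors implanted day 0: B16 melanoma as 0.5 mL of 1:10 brei into BDF1 mice; L1210 or P388 leukemia as 10^6 cells into CDF1 mice, ip or sc. Drug was given in physiologic saline by ip or oral route, QD 1-9. %ILS was calculated against saline-treated tumored controls, with body-weight change difference as the toxicity read-out. Six mice per dose in most experiments.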

Test [2] relates to Mus musculus. Kind of test: Percent increase in life span of drug-treated mice relative to tumored, vehicle treated controls at a dose of 0.68 mg/kg ip. A digest of the protocol:
as §1

Test [3] has as its system Mus musculus. The experiment in a line: Percent increase in life span of drug-treated mice relative to tumored, vehicle treated controls at a dose of 1.11 mg/kg ip. In outline:
as §1

Test [4] deals with Mus musculus. The experiment in a line: Percent increase in life span of drug-treated mice relative to tumored, vehicle treated controls at a dose of 1.25 mg/kg ip. A digest of the protocol: as §1
The subject of test [5] is Mus musculus. Kind of test: Percent increase in life span of drug-treated mice relative to tumored, vehicle treated controls at a dose of 1.67 mg/kg ip. In outline: as §1
In test [6] the test system is Mus musculus. Kind of test: Antitumor activity against P388 tumor in mice, at a dose of 3.75 mg/kg per ip administration. The settings on record: route intraperitoneal. In outline:
(§2)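 Tumors implanted ip on day 0: B16 melanoma (0.5 mL of 1:10 brei) in BDF1 mice, and L1210 or P388 leukemia (10^6 cells) in CDF1 mice. Compound was given ip in physiologic saline daily on days 1–9. Read-out was % increase in life span versus vehicle-treated tumored controls, with body-weight change difference also recorded. Six mice per dose, three in some P388 groups.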

Test [7] has as its system Mus musculus. Kind of test: Antitumor activity against L1210 tumor in mice, at a dose of 1.25 mg/kg per ip administration. The settings on record: route intraperitoneal. In outline:
as §2

For test [8], the system named is Mus musculus. Kind of test: Antitumor activity against L1210 tumor in mice, at a dose of 2.5 mg/kg per ip administration. The settings on record: route intraperitoneal. A digest of the protocol:
as §2

For test [9], the system named is Mus musculus. The experiment in a line: Antitumor activity against L1210 tumor in mice, at a dose of 1.67 mg/kg per ip administration. Particulars: route intraperitoneal. A digest of the protocol:
as §2

Test [10] relates to Mus musculus. The experiment in a line: Antitumor activity against P388 tumor in mice, at a dose of 1.11 mg/kg per ip administration. Particulars: route intraperitoneal. A digest of the protocol:
as §2

The subject of test [11] is Mus musculus. Kind of test: Antitumor activity against P388 tumor in mice, at a dose of 1.67 mg/kg per ip administration. The settings on record: route intraperitoneal. In outline:
as §2

For test [12], the system named is Mus musculus. The experiment in a line: Antitumor activity against L1210 tumor in mice, at a dose of 0.68 mg/kg per ip administration. The settings on record: route intraperitoneal. A digest of the protocol: as §2
In test [13] the test system is Mus musculus. Kind of test: Antitumor activity against L1210 tumor in mice, at a dose of 1.11 mg/kg per ip administration. The settings on record: route intraperitoneal. In outline:
as §2

For test [14], the system named is Mus musculus. The experiment in a line: Antitumor activity against P388 tumor in mice, at a dose of 2.5 mg/kg per ip administration. The settings on record: route intraperitoneal. In outline:
as §2

For test [15], the system named is Mus musculus. The experiment in a line: Percent increase in life span of drug-treated mice relative to tumored, vehicle treated controls at a dose of 2.5 mg/kg ip. In outline:
as §1

The subject of test [16] is Mus musculus. Kind of test: Percent increase in life span of drug-treated mice relative to tumored, vehicle treated controls at a dose of 200 mg/kg ip. The settings on record: Mus musculus, ip. A digest of the protocol:
as §1

In test [17] the test system is Mus musculus. Kind of test: Percent increase in life span of drug-treated mice relative to tumored, vehicle treated controls at a dose of 400 mg/kg ip. Particulars: Mus musculus, ip. In outline:
as §1

The subject of test [18] is Mus musculus. Kind of test: Percent increase in life span of drug-treated mice relative to tumored, vehicle treated controls at a dose of 800 mg/kg ip. The settings on record: Mus musculus, ip. A digest of the protocol: as §1
Test [19] concerns Mus musculus. The experiment in a line: Antitumor activity against L1210 tumor in mice, at a dose of 400 mg/kg per ip administration. Particulars: route intraperitoneal. In outline: as §2
The subject of test [20] is Mus musculus. Kind of test: Antitumor activity against L1210 tumor in mice, at a dose of 800 mg/kg per ip administration. Particulars: route intraperitoneal. A digest of the protocol: as §2
Test [21] relates to Mus musculus. Kind of test: Antitumor activity against L1210 ttumor in mice, at a dose of 200 mg/kg per ip administration. Particulars: route intraperitoneal. A digest of the protocol:
as §2

“And” between values parts separate entries of the source, which are not always exact repeats. Identical values can stand only once.

As usually defined, the ILS is the gain in survival time of treated over control animals, in per cent. A higher ILS goes with much gain in survival.

On to `O=c1ncc(F)cn1C1O[C@H](CO)[C@@H](O)[C@H]1O` (stereo partly specified), for which the increase in lifespan (ILS) at 3.75 mg/kg in test [1] came out at 60%. In addition, in test [2], the increase in life span (ILS) at 0.68 mg/kg was 62%. Besides, the ILS in [3] was 75% and 50%; in test [5], 118% and 45% and 50%; in test [15], 137% [middle of 4 runs]. The compound further had an increase in life span (ILS) at 1.25 mg/kg in test [4] of 75%. Further, the Weight change difference was -2 g in [6]; 0 g in test [7]; -1 g and -2 g in test [8]; -1 g in test [9]; -1 g in test [10]; -2 g in test [11]. In addition, the results for the Weight change difference in test [12], in test [13] and in test [14] were 0 g, 0 g and -2 g, respectively.

In turn, `O=c1ncccn1[C@@H]1O[C@H](CO)[C@@H](O)[C@@H]1F` yielded an ILS at 200 mg/kg in test [16] of 31%. The same compound showed an ILS at 400 mg/kg in test [17] of 37%. This compound displayed an increase in lifespan (ILS) at 800 mg/kg in [18] of 43%. The Weight change difference in test [19] is listed as 0 g; in test [20], 1 g; in test [21] it was 1 g.

The record behind these values is ChEMBL document CHEMBL1125796, “Antitumor properties of 2(1H)-pyrimidinone riboside (zebularine) and its fluorinated analogues” (1991).
